Experimental data taken from ChEMBL document CHEMBL4837219, “Chemical modification of NSC12 leads to a specific FGF-trap with antitumor activity in multiple myeloma” (Eur J Med Chem, 2021).
The source made the active and inactive calls. No cut-off for these calls is given here.

Tests used:
[1] = test system: KMS-11; assay: Trapping activity at FGF in human KMS-11 cells assessed as inhibition of FGFR3 phosphorylation at 6 uM measured after 6 hrs by western blot analysis; assay type: cell-based
Outline: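 KMS-11 cells treated for 6 h with compound at 6.0 µM, then lysed in NP-40 buffer containing orthovanadate and protease inhibitors. Phospho-FGFR3 detected by western blot with anti-phospho-Y724 antibody, using β-actin or α-tubulin as loading control. Result expressed as % inhibition of FGFR3 phosphorylation by densitometry.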

[2] = test system: KMS-11; assay: Antiproliferative activity against human KMS-11 cells assessed as reduction in cell viability incubated for 48 hrs by propidium iodide staining-based flow cytometric analysis; assay type: functional; conditions: KMS-11, 48 h
Outline: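 KMS-11 cells (maintained in RPMI1640 with 10% heat-inactivated FBS and 2.0 mM glutamine) exposed to increasing concentrations of compound for 48 h. Viable PI-negative cells counted by flow cytometry using the analyzer's absolute counting function. IC50 is the concentration giving 50% inhibition of proliferation, taken as the mean of at least 2 experiments run in triplicate.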

[3] = target: Fibroblast growth factor 2 (Homo sapiens, UniProt P09038); assay: Binding affinity to FGF2 (unknown origin) by sensor chip immobilization based surface plasmon resonance analysis
Fibroblast growth factor 2, sequence (P09038 143-288 limits assumed): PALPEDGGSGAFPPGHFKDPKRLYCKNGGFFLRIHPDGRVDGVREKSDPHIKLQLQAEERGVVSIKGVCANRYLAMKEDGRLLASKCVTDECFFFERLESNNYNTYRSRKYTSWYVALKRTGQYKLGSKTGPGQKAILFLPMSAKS

[4] = test system: OPM-2; assay: Trapping activity at FGF in human OPM-2 cells assessed as inhibition of FGFR3 phosphorylation at 6 uM measured after 6 hrs by westernblot analysis; assay type: cell-based
Outline: (§1)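 Cells cultured in RPMI1640 with 10% FBS and 2.0 mM glutamine, then treated 6 h with 6 µM compound. Washed in cold PBS and lysed in NP-40 buffer (20 mM Tris-HCl pH 8, 1 mM orthovanadate, protease inhibitors). Bradford used to normalize protein. Blots probed for phospho-FGFR3 (Y724), with β-actin or α-tubulin as loading control; percent inhibition read by densitometry.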

[5] = test system: RPMI-8226; assay: Trapping activity at FGF in human RPMI-8226 cells assessed as inhibition of FGFR3 phosphorylation at 6 uM measured after 6 hrs by westernblot analysis; assay type: cell-based; outline: as §1
[6] = test system: U-266; assay: Trapping activity at FGF in human U-266 cells assessed as inhibition of FGFR3 phosphorylation at 6 uM measured after 6 hrs by westernblot analysis; assay type: cell-based; outline: as §1
[7] = target: T1, Estrogen receptor (Homo sapiens) (UniProt P03372); assay: Displacement of [3H]estradiol from human full length recombinant ERalpha expressed in baculovirus-infected Sf9 cells at 5 uM incubated for 120 mins by radiometric scintillation counting analysis
T1 sequence (whole entry): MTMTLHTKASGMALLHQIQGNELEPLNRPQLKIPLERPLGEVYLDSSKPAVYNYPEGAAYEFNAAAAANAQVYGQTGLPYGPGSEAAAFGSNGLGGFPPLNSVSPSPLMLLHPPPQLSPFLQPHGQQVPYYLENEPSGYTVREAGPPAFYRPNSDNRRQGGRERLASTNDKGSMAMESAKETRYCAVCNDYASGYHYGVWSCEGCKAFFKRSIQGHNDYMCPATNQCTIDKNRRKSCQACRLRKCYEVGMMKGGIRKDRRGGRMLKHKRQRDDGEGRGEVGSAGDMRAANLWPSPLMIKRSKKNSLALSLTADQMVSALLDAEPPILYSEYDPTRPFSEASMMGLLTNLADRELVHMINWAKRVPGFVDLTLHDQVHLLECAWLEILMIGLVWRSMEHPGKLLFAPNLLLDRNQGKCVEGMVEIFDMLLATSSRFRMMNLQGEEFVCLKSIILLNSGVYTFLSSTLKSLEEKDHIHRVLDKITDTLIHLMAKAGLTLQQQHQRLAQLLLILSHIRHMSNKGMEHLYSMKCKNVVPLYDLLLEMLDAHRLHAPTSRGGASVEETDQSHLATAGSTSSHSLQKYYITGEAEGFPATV
Outline: (§2)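 Radioligand competition binding to human ERα or ERβ, run as an outsourced panel assay. Readout is % inhibition of specific [3H]estradiol binding at 5.0 and 50 µM compound. Run in duplicate, and the mean of the duplicates is reported.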

[8] = target: T1, Estrogen receptor (Homo sapiens); assay: Displacement of [3H]estradiol from human full length recombinant ERalpha expressed in baculovirus-infected Sf9 cells at 50 uM incubated for 120 mins by radiometric scintillation counting analysis; outline: as §2
[9] = target: Estrogen receptor beta (Homo sapiens) (UniProt Q92731); assay: Displacement of [3H]estradiol from human full length recombinant ERbeta expressed in baculovirus-infected Sf9 cells at 5 uM incubated for 120 mins by radiometric scintillation counting analysis; outline: as §2
Estrogen receptor beta (Homo sapiens), sequence (Q92731 whole entry): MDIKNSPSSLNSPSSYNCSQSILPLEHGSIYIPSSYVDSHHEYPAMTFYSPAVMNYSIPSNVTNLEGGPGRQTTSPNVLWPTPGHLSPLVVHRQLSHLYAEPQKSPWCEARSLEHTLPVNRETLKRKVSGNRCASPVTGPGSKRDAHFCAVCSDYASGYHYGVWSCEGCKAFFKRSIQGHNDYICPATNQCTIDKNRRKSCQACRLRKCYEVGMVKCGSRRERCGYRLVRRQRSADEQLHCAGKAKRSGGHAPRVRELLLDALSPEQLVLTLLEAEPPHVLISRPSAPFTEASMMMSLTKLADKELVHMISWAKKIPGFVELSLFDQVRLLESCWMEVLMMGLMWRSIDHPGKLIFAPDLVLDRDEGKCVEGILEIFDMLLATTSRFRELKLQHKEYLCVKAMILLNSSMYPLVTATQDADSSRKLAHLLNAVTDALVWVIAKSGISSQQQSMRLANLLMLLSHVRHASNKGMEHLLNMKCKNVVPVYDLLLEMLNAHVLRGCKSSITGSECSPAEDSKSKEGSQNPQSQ

[10] = target: Estrogen receptor beta (Homo sapiens) (UniProt Q92731); assay: Displacement of [3H]estradiol from human full length recombinant ERbeta expressed in baculovirus-infected Sf9 cells at 50 uM incubated for 120 mins by radiometric scintillation counting analysis; outline: as §2
[11] = test system: KMS-11; assay: Antitumor activity against human KMS-11 cells xenografted in NOD-SCID mouse assessed as tumor growth inhibition at 7.5 mg/kg, ip administered every other day measured at day 17 post-tumor implantation by caliper analysis; assay type: functional, organism-based
Outline: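 Female NOD/SCID mice, six to eight weeks old, injected s.c. with 5 × 10^6 KMS-11 cells in PBS. Once tumors were palpable (10 days), mice were randomized and given 7.5 mg/kg i.p. every other day, with DMSO as vehicle control; n = 5 per group. Tumor volume from caliper measurements, V = (D × d²)/2. Tumors excised and weighed at day 17.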

[12] = Total plasma concentration in NOD-SCID mouse at 7.5 mg/kg, ip measured after 90 mins by HPLC/MS/MS analysis; assay type: ADME, organism-based
Outline: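 A single 7.5 mg/kg i.p. dose given to eight-week-old NOD/SCID mice (n = 4). Blood collected at 90 min. Plasma treated with acetonitrile containing internal standard (1:2) to precipitate protein, centrifuged, and the supernatant analyzed by C18 gradient HPLC-MS/MS in ESI-negative MRM mode. Calibration in spiked blank plasma, linear over 1–1000 nM, LOQ 1 nM. Values are mean ± SEM.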

[13] = test system: OPM-2; assay: Antiproliferative activity against human OPM-2 cells assessed as reduction in cell viability incubated for 48 hrs by propidium iodide staining-based flow cytometric analysis; assay type: functional; conditions: OPM-2, 48 h
Outline: (§3)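 Myeloma cells kept at low passage in RPMI1640 with 10% heat-inactivated FBS and 2.0 mM glutamine, Mycoplasma-tested, authenticated. Exposed to increasing concentrations of test compound for 48 h. Viable cells counted as propidium iodide-negative by flow cytometry with absolute counts. IC50 = concentration halving proliferation; mean of at least 2 experiments in triplicate.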

[14] = test system: RPMI-8226; assay: Antiproliferative activity against human RPMI-8226 cells assessed as reduction in cell viability incubated for 48 hrs by propidium iodide staining-based flow cytometric analysis; assay type: functional; conditions: RPMI-8226, 48 h; outline: as §3
[15] = test system: U-266; assay: Antiproliferative activity against human U-266 cells assessed as reduction in cell viability incubated for 48 hrs by propidium iodide staining-based flow cytometric analysis; assay type: functional; conditions: U-266, 48 h; outline: as §3
[16] = Drug metabolism in NOD-SCID mouse plasma assessed as (1R)-4,4,4-trifluoro-1-((3S,10R,13S,17S)-3-hydroxy-10,13-dimethyl-2,3,4,7,8,9,10,11,12,13,14,15,16,17-tetradecahydro-1H-cyclopenta[a]phenanthren-17-yl)-3-(trifluoromethyl)butane-1,3-diol formation at 7.5 mg/kg, ip measured after 90 mins by HPLC-MS/MS analysis; assay type: ADME, organism-based; conditions: in vivo, 1.5 h

Kd [3]: 30 µM | inhibition [7]: 7.4% | inhibition [8]: 50% | inhibition [9]: 21.4% | inhibition [10]: 71.3% | concentration at 1.5 h [12]: 7.5 nM | IC50 [14]: 7.3 µM | Drug metabolism [16]: Metabolite_Detected
SMILES: C[C@]12CC[C@H]3[C@@H](CC=C4C[C@@H](OC(=O)CN)CC[C@@]43C)[C@@H]1CC[C@@H]2[C@H](O)CC(O)(C(F)(F)F)C(F)(F)F
inhibition [1]: 100% | IC50 [2]: 2.3 µM | Activity [4]: Active | Activity [5]: Active | Activity [6]: Active | Activity [11]: inactive | IC50 [13]: 7.3 µM | IC50 [15]: 6.9 µM
